# Values joined by “and” are separate entries in the source; they are usually repeats but may differ in a detail not shown here. Equal entries are not always repeated. “Also recorded” adds a separate entry of the source. Where two headings read alike, the source gives them in different places.
# What was measured:
# HIV-RT = details: substituted pyridinones; cited from earlier work
# primary mouse neurons [1] = experiment: Calcium imaging in primary mouse neuron cultures; format: cell-based; details: 1 µM
# Outline: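 Primary mouse cortex/hippocampus cultures were seeded at 20,000 cells/cm2 on poly-D-lysine coverslips in Neurobasal Plus/B27 Plus/Glutamax (>95% neurons by day 4). At 14–18 days in vitro, neurons were loaded with Fluo-4 AM (2 µM) in aCSF (NaCl 137, KCl 5.0, CaCl2 2.3, MgCl2 1.3, glucose 20 mM). Average spikes were scored in acute and delayed phases plus a summation average, versus matched controls. Statistics: Brown-Forsythe/Welch ANOVA with Dunnett's T3.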
# [2] = cited from earlier work
# primary mouse neurons [3] = experiment: Neuronal toxicity by MAP-2 staining in primary mouse neurons; format: cell-based; details: for estimated TC10: primary neurons, discussion; for TC50 (µM) Relative MAP-2 Area / TC50 (µM) Relative MAP-2 intensity: 48 hr, 0.1 to 10,000 nM, ±SD
# HIV = details: cited from earlier work
# HIV-1 IIIB virus = experiment: Inhibition of wild-type HIV-1; format: cell-based
# [4] = biological target: HIV reverse transcriptase (Human immunodeficiency virus type 1 group M subtype B, UniProt P03366); experiment: HIV RT inhibition, fluorescent EnzChek/PicoGreen assay; format: biochemical, HIV-1
# [5] = test system: HIV-1 IIIB (A17 variant) virus; experiment: microbe, parasite or virus in culture; format: cell-based; details: for EC50: Human immunodeficiency virus 1, IIIB, TZM-bl
# hERG = hERG (Homo sapiens, UniProt Q12809); details: cited from earlier work
# TZM-bl cells = experiment: Cytotoxicity in TZM-bl cells; format: cell-based
# [6] = Cytotoxicity in TZM-bl cells; format: cell-based; details: human
# K103N HIV mutant = experiment: Inhibition of NNRTI-resistant K103N mutant in TZM-bl cells; format: cell-based, HIV-1; details: 0.05–500 nM
# [7] = Metabolic stability in human liver microsomes; format: in vitro ADME
# Balb/C male mice = experiment: In vivo acute toxicity study; details: 2000 mg/kg single oral dose, 14 days
# [8] = Single-dose pharmacokinetics in mice; details: mouse
# [9] = Metabolic stability in mouse liver microsomes; format: in vitro ADME
# Y181C HIV mutant = experiment: Inhibition of NNRTI-resistant Y181C mutant in TZM-bl cells; format: cell-based, HIV-1; details: 0.05–500 nM
# Caco-2 cells = experiment: Efflux in Caco-2 cells; format: in vitro ADME
# Protein binding = format: in vitro ADME
# Balb/C mice = experiment: In vivo subacute toxicity study; details: 30 days
# Solubility = format: physicochemical
# L100I/K103N HIV mutant = experiment: Inhibition of NNRTI-resistant L100I/K103N mutant in TZM-bl cells; format: cell-based, HIV-1; details: 0.05–500 nM
# [10] = Human immunodeficiency virus 1, IIIB, TZM-bl, read-out: WT EC50 (nM)
# Chain of hERG (Q12809 whole entry): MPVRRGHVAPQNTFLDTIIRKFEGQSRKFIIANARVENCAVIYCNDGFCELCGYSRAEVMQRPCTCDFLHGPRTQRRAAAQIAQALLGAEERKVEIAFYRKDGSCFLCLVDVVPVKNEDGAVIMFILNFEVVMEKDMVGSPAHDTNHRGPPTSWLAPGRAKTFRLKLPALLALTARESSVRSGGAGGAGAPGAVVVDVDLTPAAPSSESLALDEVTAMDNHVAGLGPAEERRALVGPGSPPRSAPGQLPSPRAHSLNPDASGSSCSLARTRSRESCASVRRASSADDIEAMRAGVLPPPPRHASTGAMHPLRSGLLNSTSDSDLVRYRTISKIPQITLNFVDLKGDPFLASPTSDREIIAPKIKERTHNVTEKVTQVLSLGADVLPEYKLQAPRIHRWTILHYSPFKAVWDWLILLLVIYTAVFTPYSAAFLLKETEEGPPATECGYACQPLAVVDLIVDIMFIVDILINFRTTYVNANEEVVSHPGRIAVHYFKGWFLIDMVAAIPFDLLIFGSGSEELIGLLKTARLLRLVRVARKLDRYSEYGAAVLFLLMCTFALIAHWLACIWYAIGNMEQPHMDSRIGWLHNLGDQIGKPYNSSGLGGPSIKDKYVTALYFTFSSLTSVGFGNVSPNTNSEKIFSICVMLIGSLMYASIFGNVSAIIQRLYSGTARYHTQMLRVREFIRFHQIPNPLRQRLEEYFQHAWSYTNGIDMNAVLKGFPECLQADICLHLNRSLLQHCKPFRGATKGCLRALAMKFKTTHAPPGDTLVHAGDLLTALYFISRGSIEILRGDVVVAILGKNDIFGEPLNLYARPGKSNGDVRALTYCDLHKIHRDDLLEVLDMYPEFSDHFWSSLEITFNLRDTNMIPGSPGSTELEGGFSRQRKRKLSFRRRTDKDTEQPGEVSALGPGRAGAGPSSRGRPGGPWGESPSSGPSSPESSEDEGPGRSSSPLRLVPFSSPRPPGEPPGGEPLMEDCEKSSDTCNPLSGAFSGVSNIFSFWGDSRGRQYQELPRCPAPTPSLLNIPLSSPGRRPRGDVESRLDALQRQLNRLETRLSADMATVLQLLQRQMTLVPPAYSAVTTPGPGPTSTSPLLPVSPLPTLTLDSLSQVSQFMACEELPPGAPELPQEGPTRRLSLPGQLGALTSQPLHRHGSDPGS
compound,measurement,setting,value
"Cn1c(Cn2ccc(C(F)(F)F)c(Oc3cc(Cl)cc(C#N)c3)c2=O)n[nH]c1=O [Doravirine, doravirine]",IC50,HIV-RT,11 nM
"O=C1Nc2ccc(Cl)cc2[C@@](C#CC2CC2)(C(F)(F)F)O1 [EFV, efavirenz]","calcium accumulation, delayed phase (in words)",primary mouse neurons [1],pronounced increase
same,"calcium spiking frequency, acute phase (in words)",primary mouse neurons [1],acute suppression
same,plasma levels,"[2]; human, in vivo",3170 to 12670 nM
same,estimated TC10,primary mouse neurons [3],70 nM
CO[P@](=O)(c1cc(C)cc(/C=C/C#N)c1)c1c(C(N)=O)[nH]c2ccc(Cl)cc12 [IDX899],EC50,HIV; aryl-phospho-indole,1 nM
"Cc1cc(/C=C/C#N)cc(C)c1Nc1ccnc(Nc2ccc(C#N)cc2)n1 [RPV, rilpivirine]",EC50,HIV-1 IIIB virus; [10],0.35 ± 0.03 nM
same,"calcium spiking frequency, acute phase (in words)",primary mouse neurons [1],acute suppression
same,recorded CSF concentrations,[2],up to 2.9 ng/ml and ≤ 7.9 nM
same,estimated TC10,primary mouse neurons [3],600 to 930 nM
same,EC50,[4],160 ± 60 nM
same,EC50,[5]; read-out: A17 EC50 (nM),2.5 ± 1.9 nM
same,proposed plasma target concentration (protein binding-adjusted EC90),HIV,0.0121 µg/mL
same,EC90,HIV; read-out: proposed plasma target concentration (protein binding-adjusted EC90),33 nM
same,concentration shown to inhibit hERG in vitro,hERG,300 nM
"Nc1nc(Nc2ccc(Cl)cc2)nn1S(=O)(=O)c1ccc2ccccc2c1 [compound 11626007, N^3-(4-chlorophenyl)-1-(2-naphthylsulfonyl)-1,2,4-triazole-3,5-diamine]",toxicity in MTS assay (in words),TZM-bl cells,No observable toxicity
same,TC50 (µM) Relative MAP-2 Area,primary mouse neurons [3],34 ± 46 µM
same,TC50 (µM) Relative MAP-2 intensity,primary mouse neurons [3],23 ± 18 µM
same,EC50,[4],280 ± 100 nM
same,inhibition of A17 mutant (in words),"[5]; TZM-bl cells, early screening",No appreciable inhibition
"N#Cc1ccc(Nc2nc(N)n(S(=O)(=O)c3cccc4cc(C#N)ccc34)n2)cc1 [compound 11726152, 5-[[5-amino-3-(4-cyanoanilino)-1,2,4-triazol-1-yl]sulfonyl]naphthalene-2-carbonitrile]",EC50,HIV-1 IIIB virus; [10],0.35 ± 0.05 nM
same,TC50 (µM) Relative MAP-2 Area,primary mouse neurons [3],1.2 ± 0.6 µM
same,TC50 (µM) Relative MAP-2 intensity,primary mouse neurons [3],1.0 ± 0.5 µM
same,Safety Index,"primary mouse neurons [3]; TC10/(100*EC50), relative MAP-2 area",1.6
same,EC50,[4],700 ± 220 nM
same,EC50,[5]; read-out: A17 EC50 (nM),49 ± 7.8 nM
"N#Cc1ccc2c(S(=O)(=O)n3nc(Nc4ccc(C#N)c(Cl)c4)nc3N)cccc2c1 [compound 11826116, 5-[[5-amino-3-(3-chloro-4-cyano-anilino)-1,2,4-triazol-1-yl]sulfonyl]naphthalene-2-carbonitrile]",EC50,HIV-1 IIIB virus; [10],0.34 ± 0.04 nM
same,EC50,[5]; read-out: A17 EC50 (nM),25 ± 6.6 nM
"N#Cc1ccc(Nc2nc(N)n(S(=O)(=O)c3c(Cl)nc4sccn34)n2)cc1 [compound 11926331, 4-[[5-amino-1-(6-chloroimidazo[2,1-b]thiazol-5-yl)sulfonyl-1,2,4-triazol-3-yl]amino]-benzonitrile]",whole cell virus activity (in words),HIV-1 IIIB virus; Table S1,excellent
same,RT activity (in words),[4]; Table S1,excellent
"N#Cc1ccc2c(S(=O)(=O)n3nc(Nc4ccc(C#N)c(C#N)c4)nc3N)cccc2c1 [compound 12126055, 4-[[5-amino-1-[(6-cyano-1-naphthyl)sulfonyl]-1,2,4-triazol-3-yl]amino]phthalonitrile]",EC50,HIV-1 IIIB virus; [10],0.21 ± 0.01 nM
same,CC50 at 48 h,[6],28000 ± 66000 nM
same,TC50 (µM) Relative MAP-2 Area,primary mouse neurons [3],48 ± 86 µM
same,TC50 (µM) Relative MAP-2 intensity,primary mouse neurons [3],50 ± 140 µM
same,EC50,[4],350 ± 130 nM
same,EC50,[5]; read-out: A17 EC50 (nM),49 ± 9.5 nM
"N#C/C=C/c1ccc2c(S(=O)(=O)n3nc(Nc4ccc(C#N)c(Cl)c4)nc3N)cccc2c1 [compound 12126065, 4-[[5-amino-1-[[6-[(E)-2-cyanovinyl]-1-naphthyl]sulfonyl]-1,2,4-triazol-3-yl]amino]-2-chloro-benzonitrile]",activity against K103N mutant (in words),K103N HIV mutant,retained activity
same,EC50,"HIV-1 IIIB virus; Human immunodeficiency virus 1, IIIB, TZM, read-out: EC50 against wild-type HIV-1 in TZM cells",0.24 nM
same,EC50,"HIV-1 IIIB virus; Human immunodeficiency virus 1, IIIB, TZM-bl, read-out: EC50 (TZM, WT)",0.263 nM
same,EC50,HIV-1 IIIB virus; [10],0.47 ± 0.05 nM
same,EC90,"HIV-1 IIIB virus; Human immunodeficiency virus 1, IIIB, TZM-bl, read-out: estimated EC90",19 nM
same,metabolic stability (in words),[7],good
same,acute toxicity (in words),Balb/C male mice,no in vivo acute or subacute toxicity; also recorded: No visible signs of intoxication
same,TC50 (µM) Relative MAP-2 Area,primary mouse neurons [3],100 ± 410 µM
same,TC50 (µM) Relative MAP-2 intensity,primary mouse neurons [3],>10 µM
same,Estimated TC10 (µM) Relative MAP-2 Intensity,primary mouse neurons [3]; concentration of 10% loss of MAP-2,>10 µM
same,50% toxicity concentration (TC50),"primary mouse neurons [3]; mouse neurons, as stated in abstract",> 100000 nM
same,neurotoxicity in mouse neurons (in words),primary mouse neurons [3]; up to 10 µM,minimal neurotoxicity
same,half-life,"[8]; male, Balb/C, plasma, po, 250 mg/kg",7.7 ± 1.57 h
same,in vivo brain penetration (in words),[8]; in vivo,good
same,metabolic stability (in words),[9],good
same,EC50,[4],230 ± 70 nM
same,activity against Y181C mutant (in words),Y181C HIV mutant,retained activity
same,efflux in Caco-2 cells (in words),Caco-2 cells,no indication of efflux
same,EC50,[5]; read-out: A17 EC50 (nM),3.4 ± 1.1 nM
same,EC50,[5]; read-out: EC50 against K103N/Y181C double mutant,1.33 ± 0.16 nM
same,protein binding (in words),Protein binding,high
same,aspartate aminotransferase activity versus control (in words),Balb/C mice; 250 mg/kg group only,reduced aspartate aminotransferase activity
same,subacute toxicity (in words),Balb/C mice; 25 and 250 mg/kg daily,no in vivo acute or subacute toxicity
same,solubility (in words),Solubility,poor
same,activity against L100I/K103N mutant (in words),L100I/K103N HIV mutant,not drastically mitigated; also recorded: retained activity
